Measured values as given in ChEMBL document CHEMBL3085681, “Synthesis of novel 1,2,3-triazole based benzoxazolinones: their TNF-α based molecular docking with in-vivo anti-inflammatory, antinociceptive activities and ulcerogenic risk evaluation” (Eur J Med Chem, 2013).
The source made the active and inactive calls. No cut-off for these calls is given here.

Key:
[1] = test system: Rattus norvegicus; test: Ulcerogenicity in albino Wistar rat assessed as gastric muscular layer damage at 0.15 mmol/kg, po by hematoxylin and eosin staining-based assay; format: toxicity, organism-based, Stomach; conditions: in vivo
[2] = test system: Rattus norvegicus; test: Ulcerogenicity in albino Wistar rat assessed as gastric deep mucosal damage at 0.15 mmol/kg, po by hematoxylin and eosin staining-based assay; format: toxicity, organism-based, Stomach; conditions: in vivo
[3] = test system: Rattus norvegicus; test: Ulcerogenicity in albino Wistar rat assessed as gastric superficial mucosal damage at 0.15 mmol/kg, po by hematoxylin and eosin staining-based assay; format: toxicity, organism-based, Stomach; conditions: in vivo
[4] = test system: Rattus norvegicus; test: Ulcerogenicity in albino Wistar rat assessed as gastric surface epithelial damage at 0.15 mmol/kg, po by hematoxylin and eosin staining-based assay; format: toxicity, organism-based, Stomach; conditions: in vivo
[5] = test system: Rattus norvegicus; test: Antinociceptive activity in albino Wistar rat assessed as thermal-stimulus induced tail flick latency at 0.05 mmol/kg, po after 120 mins (reference value: 2.38 +/- 0.11 mins); format: functional
[6] = test system: Rattus norvegicus; test: Antinociceptive activity in albino Wistar rat assessed as thermal-stimulus induced tail flick latency at 0.05 mmol/kg, po after 60 mins (reference value: 2.54 +/- 0.05 mins); format: functional
[7] = test system: Rattus norvegicus; test: Antinociceptive activity in albino Wistar rat assessed as thermal-stimulus induced tail flick latency at 0.05 mmol/kg, po after 30 mins (reference value: 2.22 +/- 0.20 mins); format: functional
[8] = species on record: Homo sapiens; test: Selectivity index, ratio of IC50 for COX1 (unknown origin) to IC50 for human recombinant COX2
[9] = target: T1, Prostaglandin G/H synthase 2 (Homo sapiens, UniProt P35354); test: Inhibition of human recombinant COX2 expressed in insect cell expression system using TMPD and arachidonic acid as substrate incubated for 1 min prior to substrate addition by spectrophotometry
T1 sequence (P35354 whole entry): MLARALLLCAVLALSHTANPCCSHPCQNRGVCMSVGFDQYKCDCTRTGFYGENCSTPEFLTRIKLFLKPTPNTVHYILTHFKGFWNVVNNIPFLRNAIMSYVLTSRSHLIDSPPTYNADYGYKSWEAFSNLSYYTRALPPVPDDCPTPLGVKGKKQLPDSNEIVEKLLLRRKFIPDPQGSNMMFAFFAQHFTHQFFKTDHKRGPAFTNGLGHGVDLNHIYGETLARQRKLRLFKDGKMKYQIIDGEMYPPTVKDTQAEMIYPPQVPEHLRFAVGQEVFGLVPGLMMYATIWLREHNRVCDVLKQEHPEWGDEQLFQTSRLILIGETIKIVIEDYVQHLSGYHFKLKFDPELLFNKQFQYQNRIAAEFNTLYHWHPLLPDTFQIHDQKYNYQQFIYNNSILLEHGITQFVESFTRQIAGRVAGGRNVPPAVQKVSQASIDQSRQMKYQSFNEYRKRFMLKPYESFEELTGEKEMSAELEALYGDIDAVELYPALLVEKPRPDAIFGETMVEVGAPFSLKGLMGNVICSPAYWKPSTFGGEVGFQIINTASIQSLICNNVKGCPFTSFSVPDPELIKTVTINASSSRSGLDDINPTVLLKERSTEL

[10] = target: Prostaglandin G/H synthase 1 (Homo sapiens, UniProt P23219); test: Inhibition of COX1 (unknown origin)
Chain of Prostaglandin G/H synthase 1 (P23219 whole entry): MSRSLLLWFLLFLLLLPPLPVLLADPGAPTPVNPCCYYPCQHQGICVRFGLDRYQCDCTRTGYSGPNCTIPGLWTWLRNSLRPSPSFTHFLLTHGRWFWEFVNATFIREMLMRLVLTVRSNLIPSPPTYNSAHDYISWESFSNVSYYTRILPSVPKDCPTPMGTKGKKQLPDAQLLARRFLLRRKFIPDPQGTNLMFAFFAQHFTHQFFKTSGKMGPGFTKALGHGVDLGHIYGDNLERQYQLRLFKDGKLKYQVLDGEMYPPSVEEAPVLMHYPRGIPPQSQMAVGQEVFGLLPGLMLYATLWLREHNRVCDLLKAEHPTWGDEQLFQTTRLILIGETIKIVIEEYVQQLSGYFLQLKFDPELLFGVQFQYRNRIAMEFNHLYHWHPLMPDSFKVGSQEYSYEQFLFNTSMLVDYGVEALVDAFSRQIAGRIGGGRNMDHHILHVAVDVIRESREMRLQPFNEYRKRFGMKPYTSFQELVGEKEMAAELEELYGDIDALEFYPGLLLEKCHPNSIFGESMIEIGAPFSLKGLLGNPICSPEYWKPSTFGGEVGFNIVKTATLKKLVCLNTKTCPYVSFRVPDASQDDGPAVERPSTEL

[11] = test system: Mus musculus; test: Antinociceptive activity in mouse assessed as inhibition of acetic acid-induced writhing at 0.05 mmol/kg, po administered 30 mins prior to acetic acid-challenge measured after 20 mins relative to control; format: functional
Summary of the method: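 Writhing in mice by the Koster method. Six animals per group, compound given orally at 0.05 mmol/kg 30 min before i.p. 0.6% (v/v) acetic acid (80 mg/kg). Total writhes counted over 20 min after acetic acid injection.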

[12] = Antiinflammatory activity in macrophages (unknown origin) assessed as inhibition of TNF-alpha secretion incubated for 2 hrs by ELISA relative to control; format: functional, Macrophage
Summary of the method: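 Macrophages grown in RPMI 1640 with 10% FBS, glutamine and penicillin/streptomycin, plated at 2 × 10^6 cells/mL. Pre-treated with cytochalasin D (2.5 µM per 10^6 cells) for 30 min, kept on throughout. Cells exposed to varying compound concentrations. TNF-α in supernatants measured by sandwich ELISA with TMB read at 450 nm, quantified against the kit standard.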

[13] = test system: Rattus norvegicus; test: Antiinflammatory activity in albino Wistar rat assessed as inhibition of carrageenan-induced hind paw edema at 0.05 mmol/kg, po administered 1 hr prior to carrageenan challenge measured after 5 hrs by plethysmometric analysis relative to control; format: functional
Summary of the method: (§1)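 Oedema raised by s.c. injection of 0.1 ml of freshly prepared 1% carrageenan in saline into the right hind paw. Test agents given orally at 0.05 mmol/kg, 1 h before carrageenan; saline vehicle control. Paw volume read by plethysmometer at 3 h and 5 h.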

[14] = test system: Rattus norvegicus; test: Antiinflammatory activity in albino Wistar rat assessed as inhibition of carrageenan-induced hind paw edema at 0.05 mmol/kg, po administered 1 hr prior to carrageenan challenge measured after 3 hrs by plethysmometric analysis relative to control; format: functional; summary of the method: as §1
[15] = test system: Rattus norvegicus; test: Antiinflammatory activity in albino Wistar rat assessed as inhibition of carrageenan-induced hind paw edema at 0.05 mmol/kg, po administered 1 hr prior to carrageenan challenge by plethysmometric analysis; format: functional, organism-based; conditions: TDE = time-dependent effect; summary of the method: as §1

Row | Compound | Ratio IC50 [8] | IC50 [9] | IC50 [10] | Activity [1] | Activity [2] | Activity [3] | Activity [4] | Time [5] | Time [6] | Time [7] | inhibition in vivo at 50 µmol/kg [11] | inhibition (INH) [12] | inhibition in vivo at 50 µmol/kg [13] | inhibition in vivo at 50 µmol/kg [14] | inhibition [15] | inhibition [13] | inhibition [14]
1 | COc1ccc2c(c1)c(CC(=O)O)c(C)n2C(=O)c1ccc(Cl)cc1 [INDOMETHACIN] |  |  |  | Toxic | Toxic | Toxic | Toxic | 3.54 min | 3.68 min | 3.12 min | 44.7% | 64.01% | 82.2% | 79.1% |  |  | 
2 | COc1ccc(-n2cc(Cn3c(=O)oc4ccccc43)nn2)cc1 |  |  |  |  |  |  |  |  |  |  |  |  |  |  |  | Active | Active
3 | O=c1oc2ccccc2n1Cc1cn(-c2cccnc2)nn1 |  |  |  |  |  |  |  |  |  |  |  |  |  |  |  | Active | Active
4 | CCOc1ccc(-n2cc(Cn3c(=O)oc4ccccc43)nn2)cc1 |  |  |  |  |  |  |  |  |  |  |  |  |  |  |  | Active | Active
5 | O=c1oc2ccccc2n1Cc1cn(-c2cccc([N+](=O)[O-])c2)nn1 |  |  |  |  |  |  |  |  |  |  |  |  |  |  |  | inactive | inactive

Continued, in another order:

Row | Ratio IC50 [8] | IC50 [9] | IC50 [10] | Compound | Activity [1] | Activity [2] | Activity [3] | Activity [4] | Time [5] | Time [6] | Time [7] | inhibition in vivo at 50 µmol/kg [11] | inhibition (INH) [12] | inhibition in vivo at 50 µmol/kg [13] | inhibition in vivo at 50 µmol/kg [14] | inhibition [15] | inhibition [13] | inhibition [14]
6 | 44.6 | 3.1 µM | 138 µM | O=c1oc2ccc(Cl)cc2n1Cc1cn(-c2ccccc2F)nn1 | Non-toxic | Non-toxic | Non-toxic | Non-toxic | 2.64 min | 2.78 min | 2.88 min |  |  |  |  |  |  | 
7 | 57.6 | 3.6 µM | 207 µM | Cc1ccc2c(c1)oc(=O)n2Cc1cn(-c2ccccc2Cl)nn1 | Non-toxic | Non-toxic | Non-toxic | Non-toxic | 2.56 min | 2.44 min | 2.18 min |  |  | 72.9% | 71.8% | tde |  | 
8 | 41.2 | 2.7 µM | 111 µM | O=c1oc2ccc(Cl)cc2n1Cc1cn(-c2ccc(Cl)cc2)nn1 | Non-toxic | Non-toxic | Non-toxic | Non-toxic |  |  |  |  |  | 65.1% | 67.4% |  |  | 
9 | 67.7 | 2.78 µM | 188 µM | Cc1ccc2oc(=O)n(Cc3cn(-c4ccc(Br)cc4)nn3)c2c1 | Non-toxic | Non-toxic | Non-toxic | Non-toxic | 2.88 min | 2.74 min | 2.62 min | 41.8% | 50.95% | 74.8% | 73.2% | tde |  | 
10 | 69.5 | 5.6 µM | 389 µM | Cc1ccc2c(c1)oc(=O)n2Cc1cn(-c2ccc(Cl)cc2)nn1 | Non-toxic | Non-toxic | Non-toxic | Non-toxic | 3.34 min | 3.22 min | 3.08 min |  |  | 76.7% | 74% |  |  | 
11 | 72.8 | 2.4 µM | 175 µM | Cc1ccc2c(c1)oc(=O)n2Cc1cn(-c2ccc(F)cc2)nn1 | Non-toxic | Non-toxic | Non-toxic | Non-toxic | 3.36 min | 3.24 min | 3.1 min |  |  | 80.6% | 81.4% |  |  | 
